Measured values: ChEMBL document CHEMBL3352690, “Synthesis and evaluation of arylpiperazines derivatives of 3,5-dioxo-(2H,4H)-1,2,4-triazine as 5-HT1AR ligands” (Bioorg Med Chem Lett, 2014)

What was measured:
[1] = biological target: T1, Adrenergic receptor alpha-1 (Homo sapiens, UniProt P35348+P25100+P35368); assay: Displacement of [3H]-7-methoxyprazosin from alpha1 adrenergic receptor (unknown origin) by competition binding assay
T1 sequence (P35348 whole entry): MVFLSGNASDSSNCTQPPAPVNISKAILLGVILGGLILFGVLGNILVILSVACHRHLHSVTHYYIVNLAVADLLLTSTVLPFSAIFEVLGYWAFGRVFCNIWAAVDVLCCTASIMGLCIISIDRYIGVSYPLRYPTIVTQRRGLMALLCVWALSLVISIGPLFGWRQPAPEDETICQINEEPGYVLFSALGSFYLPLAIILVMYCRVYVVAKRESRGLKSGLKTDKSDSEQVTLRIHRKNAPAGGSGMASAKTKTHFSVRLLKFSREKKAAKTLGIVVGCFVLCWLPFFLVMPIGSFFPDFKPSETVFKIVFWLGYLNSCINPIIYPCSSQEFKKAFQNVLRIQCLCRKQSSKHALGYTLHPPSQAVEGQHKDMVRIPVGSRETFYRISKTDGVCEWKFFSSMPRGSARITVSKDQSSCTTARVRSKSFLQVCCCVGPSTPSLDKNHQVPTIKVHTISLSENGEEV
T1 sequence (P25100 whole entry): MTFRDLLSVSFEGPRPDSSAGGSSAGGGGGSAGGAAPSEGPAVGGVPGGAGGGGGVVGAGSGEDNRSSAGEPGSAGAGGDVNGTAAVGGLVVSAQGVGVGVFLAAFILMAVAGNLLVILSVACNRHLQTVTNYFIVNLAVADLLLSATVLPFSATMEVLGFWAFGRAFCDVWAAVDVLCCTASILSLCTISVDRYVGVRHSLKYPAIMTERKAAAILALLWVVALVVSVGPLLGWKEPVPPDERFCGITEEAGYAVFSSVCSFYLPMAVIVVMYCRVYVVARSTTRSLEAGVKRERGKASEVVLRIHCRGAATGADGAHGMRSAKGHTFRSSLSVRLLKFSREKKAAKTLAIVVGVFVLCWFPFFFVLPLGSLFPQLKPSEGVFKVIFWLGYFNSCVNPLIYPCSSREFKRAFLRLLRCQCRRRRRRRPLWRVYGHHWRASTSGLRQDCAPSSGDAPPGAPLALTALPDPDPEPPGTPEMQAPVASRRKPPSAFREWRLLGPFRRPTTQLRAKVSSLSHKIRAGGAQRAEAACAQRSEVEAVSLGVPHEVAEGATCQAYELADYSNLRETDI
T1 sequence (P35368 whole entry): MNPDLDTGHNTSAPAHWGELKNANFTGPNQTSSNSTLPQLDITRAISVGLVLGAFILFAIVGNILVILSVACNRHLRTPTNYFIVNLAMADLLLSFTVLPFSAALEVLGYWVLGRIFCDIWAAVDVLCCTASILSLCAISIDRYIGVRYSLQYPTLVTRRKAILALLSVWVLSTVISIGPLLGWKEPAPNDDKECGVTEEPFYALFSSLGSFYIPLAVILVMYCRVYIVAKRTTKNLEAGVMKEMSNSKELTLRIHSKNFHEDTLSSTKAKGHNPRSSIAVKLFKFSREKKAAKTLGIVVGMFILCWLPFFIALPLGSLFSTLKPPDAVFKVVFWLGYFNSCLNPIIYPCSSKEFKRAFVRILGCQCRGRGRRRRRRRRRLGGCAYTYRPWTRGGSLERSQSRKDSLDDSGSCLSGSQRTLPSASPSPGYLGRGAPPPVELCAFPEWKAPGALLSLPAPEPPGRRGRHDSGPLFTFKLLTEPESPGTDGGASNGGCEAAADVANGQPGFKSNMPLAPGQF
Procedure, shortened: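 Competition binding against [3H]-7-methoxyprazosin, with phentolamine as the reference compound.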

[2] = biological target: T2, 5-hydroxytryptamine receptor 1A (Homo sapiens, UniProt P08908); assay: Displacement of [3H]8-OH-DPAT from 5HT1AR (unknown origin) by competition binding assay
T2 sequence (P08908 whole entry): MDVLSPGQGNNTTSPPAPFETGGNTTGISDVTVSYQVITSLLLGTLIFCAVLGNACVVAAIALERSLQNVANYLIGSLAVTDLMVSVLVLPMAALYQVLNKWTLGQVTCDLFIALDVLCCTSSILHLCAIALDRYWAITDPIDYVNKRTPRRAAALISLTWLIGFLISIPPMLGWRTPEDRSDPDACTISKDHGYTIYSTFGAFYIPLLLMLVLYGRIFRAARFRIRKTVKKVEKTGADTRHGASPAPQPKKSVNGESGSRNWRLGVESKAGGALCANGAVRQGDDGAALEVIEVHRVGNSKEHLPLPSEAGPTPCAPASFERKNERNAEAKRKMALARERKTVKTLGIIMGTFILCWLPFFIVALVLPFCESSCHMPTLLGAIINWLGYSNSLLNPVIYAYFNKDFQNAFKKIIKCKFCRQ

[3] = biological target: T3, 5-hydroxytryptamine receptor 1A (Homo sapiens) (UniProt P08908); assay: (§1) Agonist activity at human 5HT1AR expressed in CHO cells assessed as increase in [35S]GTPgammaS binding by liquid scintillation spectrometry; assay type: functional, cell-based
T3 sequence (whole entry): T2 sequence (P08908 whole entry)
Procedure, shortened: (§2)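 CHO-h5-HT1A cell membranes (30 μg) preincubated 5 min at room temperature with set concentrations of ligand in 20 mM HEPES pH 7.4, 3 mM MgCl2, 100 mM NaCl, 3 μM GDP. [35S]GTPγS (0.1 nM) then added, 60 min at room temperature. Stopped by rapid filtration through GF/B filters with three ice-cold 20 mM HEPES pH 7.4 washes. Bound radioactivity counted by liquid scintillation.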

[4] = biological target: T2, 5-hydroxytryptamine receptor 1A; assay: as §1; assay type: functional, cell-based; procedure, shortened: as §2
[5] = biological target: T3, 5-hydroxytryptamine receptor 1A (Homo sapiens); assay: Agonist activity at human 5HT1AR expressed in CHO cells assessed as increase in [35S]GTPgammaS binding by liquid scintillation spectrometry relative to untreated control; assay type: functional, cell-based; details: in the assay text read “relative to 5-HT” for “relative to untreated control”; procedure, shortened: as §2
Homo sapiens = organism: Homo sapiens; assay: Selectivity index, ratio of Ki for alpha1 adrenergic receptor (unknown origin) to Ki for 5HT1AR (unknown origin)

Structure (SMILES) | Ki [1] [nM] | Ki [2] [nM] | Activity [3] | EC50 [4] [nM] | Emax [5] [%] | Ratio Ki (Homo sapiens)
Cn1c(=O)cnn(CCCCN2CCN(c3ccccc3S)CC2)c1=O | > 10000 | 8 |  |  |  | 
Cn1c(=O)cnn(CCCCN2CCN(c3ccccn3)CC2)c1=O | 262 | 1.1 | Dose-dependent effect | 0.08 | 85 | 
COc1ccccc1N1CCN(CCCn2ncc(=O)n(C)c2=O)CC1 | > 10000 | 180 |  |  |  | 
Cn1c(=O)cnn(CCCN2CCN(c3ccccc3)CC2)c1=O | > 10000 | 350 |  |  |  | 
COc1ccc2cccc(N3CCN(CCCn4ncc(=O)n(C)c4=O)CC3)c2c1 | > 10000 | 175 |  |  |  | 
CN(C)c1ccccc1N1CCN(CCCCn2ncc(=O)n(C)c2=O)CC1 | 350 | 180 |  |  |  | 
CCOc1ccc2cccc(N3CCN(CCCCn4ncc(=O)n(C)c4=O)CC3)c2c1 | 48 | 2.1 |  |  |  | 
Cn1c(=O)cnn(CCCCN2CCN(c3ccccc3F)CC2)c1=O | 9.73 | 1.89 |  |  |  | 
Cn1c(=O)cnn(CCCCN2CCN(c3cccc(Br)n3)CC2)c1=O | > 10000 | 1.4 |  |  |  | 
CNc1ccccc1N1CCN(CCCCn2ncc(=O)n(C)c2=O)CC1 | 450 | 220 |  |  |  | 
Cn1c(=O)cnn(CCCN2CCN(c3ccccc3F)CC2)c1=O | > 10000 | 250 |  |  |  | 
Cn1c(=O)cnn(CCCCN2CCN(c3cccc4ccc(O)cc34)CC2)c1=O | 24.5 | 0.44 |  |  |  | 
CSc1ccccc1N1CCN(CCCCn2ncc(=O)n(C)c2=O)CC1 | 1.8 | 0.46 |  |  |  | 
COc1ccc(N2CCN(CCCCn3ncc(=O)n(C)c3=O)CC2)c(C#N)c1 | 380 | 215 |  |  |  | 
COc1ccccc1N1CCN(CCCCn2ncc(=O)n(C)c2=O)CC1 | 6.75 |  | Dose-dependent effect |  |  | 45
COc1ccc(N2CCN(CCCCn3ncc(=O)n(C)c3=O)CC2)cc1 | > 10000 | 414 |  |  |  | 
Cn1c(=O)cnn(CCCCN2CCN(c3ccccc3O)CC2)c1=O | > 10000 | 1.7 |  |  |  | > 10000

Structure (SMILES) | Ki [1] [nM] | Ki [2] [nM] | Activity [3] | EC50 [4] [nM] | Emax [5] [%] | Ratio Ki (Homo sapiens)
COc1ccccc1N1CCN(CCn2ncc(=O)n(C)c2=O)CC1 | > 10000 | 240 |  |  |  | 
Cn1c(=O)cnn(CCCCN2CCN(c3ccc(I)cc3)CC2)c1=O | 103 | 58.8 |  |  |  | 
Cn1c(=O)cnn(CCCCN2CCN(c3cccc(F)n3)CC2)c1=O | > 10000 | 0.2 | Dose-dependent effect | 0.2 | 95 | 
COc1ccc(N2CCN(CCCCn3ncc(=O)n(C)c3=O)CC2)c(OC)c1 | > 10000 | 190 |  |  |  | 
CCOc1ccccc1N1CCN(CCCCn2ncc(=O)n(C)c2=O)CC1 | 1.8 | 0.66 |  |  |  | 
Cn1c(=O)cnn(CCCCN2CCN(c3ccccc3C#N)CC2)c1=O | 7.3 | 0.835 |  |  |  | 
Cn1c(=O)cnn(CCCCN2CCN(c3ncccn3)CC2)c1=O [EPTAPIRONE] | > 10000 | 175 |  |  |  | 
Cn1c(=O)cnn(CCCCN2CCN(c3c(F)cccc3C#N)CC2)c1=O | > 10000 | 4.8 |  |  |  | 
Cn1c(=O)cnn(CCCCN2CCN(c3ccccc3OCCCF)CC2)c1=O | 280 | 0.8 |  |  |  | 42
COc1ccccc1N1CCN(CCCCCn2ncc(=O)n(C)c2=O)CC1 | > 10000 | 150 |  |  |  | 
Cn1c(=O)cnn(CCCCN2CCN(c3ncccc3F)CC2)c1=O | > 10000 | 1.2 | Dose-dependent effect | 0.8 | 80 | 
Cn1c(=O)cnn(CCCCN2CCN(c3cccc(O)c3)CC2)c1=O | > 10000 | 2.8 |  |  |  | 
Cn1c(=O)cnn(CCCCN2CCN(c3ccccc3)CC2)c1=O | 64 | 2.5 | Dose-dependent effect | 0.3 | 93 | 25
Cn1c(=O)cnn(CCCCN2CCN(c3ccc(F)cn3)CC2)c1=O | > 10000 | 68 |  |  |  | 
COc1ccc2cccc(N3CCN(CCCCCn4ncc(=O)n(C)c4=O)CC3)c2c1 | > 10000 | 240 |  |  |  | 
Cn1c(=O)cnn(CCCCN2CCN(c3c(Br)cccc3C#N)CC2)c1=O | 450 | 28 |  |  |  | 
